This note sets out measurements from ChEMBL document CHEMBL2062411, “Structure-activity relationship study of selective excitatory amino acid transporter subtype 1 (EAAT1) inhibitor 2-amino-4-(4-methoxyphenyl)-7-(naphthalen-1-yl)-5-oxo-5,6,7,8-tetrahydro-4H-chromene-3-carbonitrile (UCPH-101) and absolute configurational assignment using infrared and vibrational …” (J Med Chem, 2012).

Common to all, as to type: cell-based
For assay [1], the target named is Excitatory amino acid transporter 1 (Homo sapiens, UniProt P43003). Nature of the assay: Inhibition of human EAAT1 expressed in HEK293 cells assessed as inhibition of 3[H]-D-Aspartate uptake after 6 mins by scintillation counting method. The essentials: (§1)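 HEK293 cell lines expressing EAAT1, EAAT2 or EAAT3 were cultured and assayed for [³H]-D-aspartate uptake, following an earlier published protocol. Inhibition is reported as IC50 in μM, with pIC50 ± SEM.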

In assay [2] the target is T1, Excitatory amino acid transporter 3 (Homo sapiens, UniProt P43005).
T1 sequence (P43005 whole entry): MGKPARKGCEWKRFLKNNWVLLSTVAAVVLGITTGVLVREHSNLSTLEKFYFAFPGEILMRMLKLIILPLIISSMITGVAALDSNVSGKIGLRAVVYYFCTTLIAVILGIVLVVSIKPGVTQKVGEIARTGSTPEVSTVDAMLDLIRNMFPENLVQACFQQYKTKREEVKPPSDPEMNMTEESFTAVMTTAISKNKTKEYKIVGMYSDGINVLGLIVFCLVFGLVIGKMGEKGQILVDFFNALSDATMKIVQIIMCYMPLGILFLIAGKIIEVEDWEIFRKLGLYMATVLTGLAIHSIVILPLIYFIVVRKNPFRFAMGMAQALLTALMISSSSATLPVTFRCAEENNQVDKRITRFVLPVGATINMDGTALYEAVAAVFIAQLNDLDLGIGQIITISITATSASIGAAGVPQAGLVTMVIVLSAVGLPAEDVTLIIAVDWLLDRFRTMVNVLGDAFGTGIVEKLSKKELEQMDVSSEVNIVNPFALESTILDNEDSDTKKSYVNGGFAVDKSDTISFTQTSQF
Nature of the assay: Inhibition of human EAAT3 expressed in HEK293 cells assessed as inhibition of 3[H]-D-Aspartate uptake after 6 mins by scintillation counting method. The essentials:
as §1

The target of assay [3] is Excitatory amino acid transporter 2 (Homo sapiens, UniProt P43004). Nature of the assay: Inhibition of human EAAT2 expressed in HEK293 cells assessed as inhibition of 3[H]-D-Aspartate uptake after 6 mins by scintillation counting method. The essentials: as §1

Bounds are passed on as bounds.

Chain of Excitatory amino acid transporter 2 (P43004 whole entry): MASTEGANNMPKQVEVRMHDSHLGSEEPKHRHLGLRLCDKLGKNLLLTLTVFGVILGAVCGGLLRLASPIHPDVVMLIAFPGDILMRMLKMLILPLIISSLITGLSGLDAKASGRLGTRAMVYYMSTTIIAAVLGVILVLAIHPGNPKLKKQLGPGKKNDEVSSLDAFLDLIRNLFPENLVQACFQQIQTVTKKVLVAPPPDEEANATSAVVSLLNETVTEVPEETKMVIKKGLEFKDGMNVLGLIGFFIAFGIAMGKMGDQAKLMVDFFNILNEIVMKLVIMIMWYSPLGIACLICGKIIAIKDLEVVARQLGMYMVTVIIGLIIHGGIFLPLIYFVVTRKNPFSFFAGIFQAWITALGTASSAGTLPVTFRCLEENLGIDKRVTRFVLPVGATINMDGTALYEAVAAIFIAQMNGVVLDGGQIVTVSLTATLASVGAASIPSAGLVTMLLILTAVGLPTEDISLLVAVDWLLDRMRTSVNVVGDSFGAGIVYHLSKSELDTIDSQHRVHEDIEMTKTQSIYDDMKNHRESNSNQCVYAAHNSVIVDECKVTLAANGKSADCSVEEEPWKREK
Chain of Excitatory amino acid transporter 1 (P43003 whole entry): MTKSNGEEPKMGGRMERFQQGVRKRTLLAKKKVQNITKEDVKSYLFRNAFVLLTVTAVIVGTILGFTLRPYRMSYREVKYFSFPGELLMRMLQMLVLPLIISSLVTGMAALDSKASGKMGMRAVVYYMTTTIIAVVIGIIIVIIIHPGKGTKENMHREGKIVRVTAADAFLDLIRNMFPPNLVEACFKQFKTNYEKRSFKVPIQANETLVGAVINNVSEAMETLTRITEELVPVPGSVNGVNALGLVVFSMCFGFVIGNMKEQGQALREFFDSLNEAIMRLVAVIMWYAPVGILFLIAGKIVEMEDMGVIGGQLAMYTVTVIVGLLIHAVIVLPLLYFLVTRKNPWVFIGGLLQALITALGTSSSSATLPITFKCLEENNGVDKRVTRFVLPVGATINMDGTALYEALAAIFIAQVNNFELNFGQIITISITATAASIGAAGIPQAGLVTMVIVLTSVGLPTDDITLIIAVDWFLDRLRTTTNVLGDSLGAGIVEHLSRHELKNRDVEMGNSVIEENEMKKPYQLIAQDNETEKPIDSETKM

Take `N#CC1=C(N)OC2=C(C(=O)CC(c3ccccc3)C2)C1c1ccccc1` (stereo unspecified): in assay [1] (read-out: IC50), the IC50 is 3.9 µM.

For the compound `CC1C(C#N)=C(N)OC2=C1C(=O)CC(c1cccc3ccccc13)C2` (stereo unspecified), the IC50 in assay [1] (read-out: IC50) worked out at 0.42 µM.

Consider `CC1(C)C(C#N)=C(N)OC2=C1C(=O)CC(c1ccccc1)C2` (stereo unspecified), for which the IC50 in assay [1] (read-out: IC50) was above 300 µM.

Take `N#CC1=C(N)OC2=C(C(=O)NC(c3ccccc3)C2)C1c1ccccc1` (stereo unspecified): in assay [1] (read-out: IC50), the IC50 was above 300 µM.

As to `N#CC1=C(N)OC2=C(C(=O)OC(c3ccccc3)C2)C1c1ccccc1` (stereo unspecified), the IC50 in assay [1] (read-out: IC50) was above 300 µM.

In the case of `N#CC1=C(N)OC2=C(C(=O)CN(c3ccccc3)C2)C1c1ccccc1` (stereo unspecified), the IC50 in assay [1] (read-out: pIC50 (converted)), in assay [2] and in assay [3] was above 100 µM throughout.

`N#CC1=C(N)OC2=C(C(=O)CN(Cc3ccccc3)C2)C1c1ccccc1` (stereo unspecified): the IC50 in assay [1] (read-out: pIC50 (converted)) was 16.2 µM; in assay [2], above 300 µM; in assay [3], above 300 µM.

As to `N#CC1=C(N)OC2=C(C(=O)CN(C(=O)c3ccccc3)C2)C1c1ccccc1` (stereo unspecified), the IC50 in assay [1] (read-out: pIC50 (converted)), in assay [2] and in assay [3] was above 100 µM each time.

Turning to `C[C@@H](c1ccccc1)N1CC(=O)C2=C(C1)OC(N)=C(C#N)[C@H]2c1ccccc1`, the IC50 in assay [1] (read-out: pIC50 (converted)) was 5.25 µM; in assay [2], above 300 µM; in assay [3] it was above 300 µM.

For `C[C@@H](c1ccccc1)N1CC(=O)C2=C(C1)OC(N)=C(C#N)[C@@H]2c1ccccc1`, the figures for the IC50 in assay [1] (read-out: pIC50 (converted)), in assay [2] and in assay [3] were above 316 µM, above 300 µM and above 300 µM, respectively.

`C[C@H](c1ccccc1)N1CC(=O)C2=C(C1)OC(N)=C(C#N)[C@@H]2c1ccccc1`: the figures for the IC50 in assay [1] (read-out: pIC50 (converted)), in assay [2] and in assay [3] were above 316 µM, above 300 µM and above 300 µM, respectively.

As to `C[C@H](c1ccccc1)N1CC(=O)C2=C(C1)OC(N)=C(C#N)[C@H]2c1ccccc1`, the IC50 is 3.72 µM in assay [1] (read-out: pIC50 (converted)), above 300 µM in assay [2] and above 300 µM in assay [3].
